Experimental data gathered from unrelated publications.
Protocols differ between the studies behind these lines. Values after ≈ are worked out from the molar mass of the structure shown.

Structure (SMILES) | tested on | assay | test system | setting | measurement | value
CN[C@H](CC(C)C)C(=O)N[C@H]1C(=O)N[C@@H](CC(N)=O)C(=O)N[C@H]2C(=O)N[C@H]3C(=O)N[C@H](C(=O)N[C@H](C(=O)O)c4cc(O)cc(O)c4-c4cc3ccc4O)[C@H](O)c3ccc(c(Cl)c3)Oc3cc2cc(c3O[C@@H]2O[C@H](CO)[C@@H](O)[C@H](O)[C@H]2O[C@H]2C[C@](C)(N)[C@H](O)[C@H](C)O2)Oc2ccc(cc2Cl)[C@H]1O | Bacteroides fragilis | microbial growth, agar dilution |  | 48 h | MIC | > 16 µg/mL
O=c1c2ccccc2[se]n1-c1ccccc1 | MRC5 | cell growth or viability, MTT |  | 125 µM, 72 h | inhibition | 56%
COc1ccc(C(=O)c2c[nH]c3ncc(-c4ccc(N5CCN(C(=O)OC(C)(C)C)CC5)nc4)cc23)cc1 | MRC5 | cell growth or viability, MTT |  | 10 µM, 48 h | viability | 80.2%
OC(Cn1cncn1)(Cn1cncn1)c1ccc(F)cc1F | Aspergillus niger | microbial growth | ATCC16404 |  | MIC | 128 µg/mL (≈ 418 µM)
O=C(c1ccc(F)cc1)c1c[nH]c2ncc(-c3ccnc(N4CCNCC4)c3)cc12 | MRC5 | cell growth or viability, MTT |  | 10 µM, 48 h | viability | 90.1%
[O-][N+]1=C(c2ccc(Cl)cc2)C2=NCCN2c2ccccc21 | Bacteroides fragilis | microbial growth |  |  | MIC50 | ≤ 0.06 µg/mL
Nc1ccn(C[C@@H](CO)OCP(=O)(O)O)c(=O)n1 | Human alphaherpesvirus 1 | cytopathic effect | HEL |  | EC50 | 2 µM
CCCCCOc1ccc(-c2cc(-c3ccc(C(=O)N[C@H]4C[C@@H](O)[C@@H](O)NC(=O)[C@@H]5[C@@H](O)[C@@H](C)CN5C(=O)[C@H]([C@H](O)CC(N)=O)NC(=O)[C@H]([C@H](O)[C@@H](O)c5ccc(O)c(OS(=O)(=O)O)c5)NC(=O)[C@@H]5C[C@@H](O)CN5C(=O)[C@H]([C@@H](C)O)NC4=O)cc3)no2)cc1 | Lodderomyces parapsilosis | biofilm formation |  | 16 µg/mL | inhibition | 49%
